How the values were obtained:
[1] = test system: endogenous H3K14ac / histone H3 in HEK293 cells; assay type: cell-based; conditions: anti-Flag IP, anti-H3K14ac immunoblot
Outline: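 HEK293 cells were seeded at 300,000 per 6 cm dish and lipofection-transfected with Flag-tagged MORF N-terminal constructs (aa 1–352, or aa 1–215 lacking PHD1/2). After about 48 h, cells were lysed in buffer with 150 mM KCl and immunoprecipitated on anti-Flag M2 agarose. Beads were washed extensively and eluted in 50 mM phosphoric acid. Blots were probed with anti-Flag, anti-H3K14ac and anti-H3. Where indicated, TSA (3 μM) was added to the medium 6 h before harvest.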

HEK293 cells = assay: Live green fluorescence microscopy of GFP-MORF constructs; assay type: cell-based; conditions: 18 h post-transfection

B1: N-MORFΔPHD1/2: N-MORF (amino acids 1–215) in which the PHD1/2 fingers are deleted, Flag-tag fusion (protein)
chain: MVKLANPLYTEWILEAIQKIKKQKQRPSEERICHAVSTSHGLDKKTVSEQLELSVQDGSVLKVTNKGLASYKDPDNPGRFSSVKPGTFPKSAKGSRGSCNDLRNVDWNKLLRRAIEGLEEPNGSSLKNIEKYLRSQSDLTSTTNNPAFQQRLRLGAKRAVNNGRLLKDGPQYRVNYGSLDGKGAPQYPSAFPSSLPPVSLLPHEKDQPRADPIPI
modifications: left off: Flag, end not stated, kept
- Co-immunoprecipitation of endogenous H3K14ac [1]: unable to pull down acetylated histone H3

B2: GFP-N-MORFΔPHD1/2: GFP-tagged N-MORFΔPHD1/2 (amino acids 1–215) (protein, UniProt Q8WYB5 1-215, looked up, fragment)
chain: B1 chain
modifications: GFP tag
- Subcellular localization of GFP-MORF construct (HEK293 cells): evenly dispersed in the nucleus

B3: N-MORF: entire N-terminal region of MORF (amino acids 1–352), Flag-tag fusion (protein)
chain: MVKLANPLYTEWILEAIQKIKKQKQRPSEERICHAVSTSHGLDKKTVSEQLELSVQDGSVLKVTNKGLASYKDPDNPGRFSSVKPGTFPKSAKGSRGSCNDLRNVDWNKLLRRAIEGLEEPNGSSLKNIEKYLRSQSDLTSTTNNPAFQQRLRLGAKRAVNNGRLLKDGPQYRVNYGSLDGKGAPQYPSAFPSSLPPVSLLPHEKDQPRADPIPICSFCLGTKESNREKKPEELLSCADCGSSGHPSCLKFCPELTTNVKALRWQCIECKTCSACRVQGRNADNMLFCDSCDRGFHMECCDPPLSRMPKGMWICQVCRPKKKGRKLLHEKAAQIKRRYAKPIGRPKNKLKQR
modifications: left off: Flag, end not stated, kept
- Co-immunoprecipitation of endogenous H3K14ac [1]: co-immunoprecipitated endogenous H3K14ac

B4: GFP-N-MORF: GFP-tagged N-MORF (amino acids 1–352) (protein, UniProt Q8WYB5 1-352, looked up, fragment)
chain: B3 chain
modifications: GFP tag
- Subcellular localization of GFP-MORF construct (HEK293 cells): clearly associated with chromatin forming nuclear speckles
